Results reported in ChEMBL document CHEMBL5608193, “Discovery of bivalent small molecule degraders of cyclin-dependent kinase 7 (CDK7)” (Eur J Med Chem, 2024).
The source made the active and inactive calls. No cut-off for these calls is given here.

Experiments:
[1] = Cmax in male CD1 mouse at 3 mg/kg, IV measured upto 24 hrs by LC-MS/MS-39 analysis; type: ADME, organism-based; details: in vivo
How it was run: (§1)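 Three male CD1 mice given a single 3 mg/kg intravenous dose. Plasma prepared on ice by centrifugation (2000 g, 5 min, 4 °C) within 15 min, held at about −70 °C. Acetonitrile precipitation, then LC-MS/MS quantitation. Mean ± SD, n=3.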

[2] = biological target: T1, von Hippel-Lindau disease tumor suppressor/Cyclin-dependent kinase 7 (Homo sapiens) (UniProt P50613+P40337); experiment: PROTAC activity at CDK7/VHL in human Jurkat cells assessed as degradation of CDK7 in presence of 10 uM (S,R,S)-AHPC-me at 0.1 uM measured after 6 hrs incubation by immunoblot analysis; type: cell-based
T1 sequence (P40337 whole entry, looked up): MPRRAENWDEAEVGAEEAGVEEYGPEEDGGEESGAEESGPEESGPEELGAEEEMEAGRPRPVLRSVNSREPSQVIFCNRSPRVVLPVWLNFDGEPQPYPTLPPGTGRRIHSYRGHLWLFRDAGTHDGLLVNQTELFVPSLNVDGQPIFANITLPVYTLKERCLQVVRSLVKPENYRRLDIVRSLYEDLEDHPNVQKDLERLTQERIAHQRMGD
T1 sequence (P50613 whole entry, looked up): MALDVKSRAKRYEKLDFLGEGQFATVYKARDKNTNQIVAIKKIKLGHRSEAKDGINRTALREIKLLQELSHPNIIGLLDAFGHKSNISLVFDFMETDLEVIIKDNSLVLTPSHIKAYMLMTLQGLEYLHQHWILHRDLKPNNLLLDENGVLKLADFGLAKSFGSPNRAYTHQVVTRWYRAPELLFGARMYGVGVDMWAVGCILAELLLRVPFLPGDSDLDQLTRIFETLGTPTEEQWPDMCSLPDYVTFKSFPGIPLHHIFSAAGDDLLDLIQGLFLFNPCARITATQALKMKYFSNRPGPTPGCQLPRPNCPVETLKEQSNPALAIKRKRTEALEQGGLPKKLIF
How it was run: (§2)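 Jurkat cells pretreated 2 h with MG132, MLN-4924, YKL-5–167 or a VHL ligand, then given degrader for 6 h. CDK7 immunoblotted: RIPA lysis, SDS-PAGE, anti-CDK7 1:1000, IRDye secondaries.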

[3] = biological target: von Hippel-Lindau disease tumor suppressor/Cyclin-dependent kinase 2 (Homo sapiens) (UniProt P24941+P40337); experiment: PROTAC activity at CDK2/VHL in human Jurkat cells assessed as degradation of CDK7 measured at 10 to 500 nM after 6 hrs incubation by Western blotting analysis; type: cell-based; details: dose 10-500 nM
[4] = biological target: von Hippel-Lindau disease tumor suppressor/LON peptidase N-terminal domain and RING finger protein 2 (Homo sapiens) (UniProt P40337+Q1L5Z9); experiment: PROTAC activity at LONRF2/VHL in human Jurkat cells assessed as degradation of LONRF2 measured at 0.1 to 5 uM after 6 hrs incubation by Western blotting analysis; type: cell-based; details: dose 0.1-5 µM
von Hippel-Lindau disease tumor suppressor/LON peptidase N-terminal domain and RING finger protein 2 (Homo sapiens), sequence (P40337 whole entry, looked up, the tested form may be a part): as the sequence (P40337 whole entry, looked up) above
von Hippel-Lindau disease tumor suppressor/LON peptidase N-terminal domain and RING finger protein 2 (Homo sapiens), sequence (Q1L5Z9 whole entry, looked up, the tested form may be a part): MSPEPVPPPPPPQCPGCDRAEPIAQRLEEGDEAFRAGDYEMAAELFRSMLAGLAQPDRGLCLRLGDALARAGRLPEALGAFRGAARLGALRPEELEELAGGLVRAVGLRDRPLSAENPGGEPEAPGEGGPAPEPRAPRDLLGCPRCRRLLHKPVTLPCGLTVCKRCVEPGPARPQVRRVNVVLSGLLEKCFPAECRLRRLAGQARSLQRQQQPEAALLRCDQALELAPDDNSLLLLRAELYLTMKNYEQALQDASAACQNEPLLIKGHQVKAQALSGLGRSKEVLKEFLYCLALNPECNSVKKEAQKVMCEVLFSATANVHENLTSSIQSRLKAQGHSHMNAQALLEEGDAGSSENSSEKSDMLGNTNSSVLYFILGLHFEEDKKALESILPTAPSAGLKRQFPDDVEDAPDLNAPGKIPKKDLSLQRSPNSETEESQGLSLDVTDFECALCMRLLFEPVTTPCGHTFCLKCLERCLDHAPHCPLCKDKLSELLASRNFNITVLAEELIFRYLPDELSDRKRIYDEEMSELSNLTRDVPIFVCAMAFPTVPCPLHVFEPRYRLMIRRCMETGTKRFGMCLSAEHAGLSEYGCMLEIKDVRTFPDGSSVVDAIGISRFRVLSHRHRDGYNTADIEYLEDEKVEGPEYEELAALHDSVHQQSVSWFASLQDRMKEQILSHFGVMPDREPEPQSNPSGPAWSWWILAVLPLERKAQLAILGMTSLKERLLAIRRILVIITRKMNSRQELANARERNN

[5] = biological target: T1, von Hippel-Lindau disease tumor suppressor/Cyclin-dependent kinase 7 (Homo sapiens); experiment: PROTAC activity at CDK7/VHL in human Jurkat cells assessed as degradation of CDK7 in presence of 10 uM YKL-5-167 at 0.1 uM measured after 6 hrs incubation by immunoblot analysis; type: cell-based; how it was run: as §2
[6] = biological target: T1, von Hippel-Lindau disease tumor suppressor/Cyclin-dependent kinase 7 (Homo sapiens); experiment: PROTAC activity at CDK7/VHL in human Jurkat cells assessed as degradation of CDK7 in presence of 1 uM MLN-4924 at 0.1 uM measured after 6 hrs incubation by immunoblot analysis; type: cell-based; how it was run: as §2
[7] = biological target: T1, von Hippel-Lindau disease tumor suppressor/Cyclin-dependent kinase 7 (Homo sapiens); experiment: PROTAC activity at CDK7/VHL in human Jurkat cells assessed as degradation of CDK7 at 0.1 uM measured after 16 hrs incubation by immunoblot analysis relative to control; type: cell-based
How it was run: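 Jurkat cells given VHL-recruiting compounds at 0.1 or 1 μM for 16 h. RIPA lysis, BCA normalization, 4–20% SDS-PAGE, nitrocellulose transfer. CDK7 (1:1000) and β-actin probed overnight at 4 °C, IRDye secondaries, Odyssey detection. Quantified against control, mean ± SEM from three independent biological replicates.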

[8] = Observed volume of distribution at steady state in male CD1 mouse at 3 mg/kg, IV measured upto 24 hrs by LC-MS/MS-39 analysis; type: ADME, organism-based; details: in vivo, read-out: Vdss; how it was run: as §1
[9] = AUClast in male CD1 mouse at 10 mg/kg, IP measured upto 24 hrs by LC-MS/MS-39 analysis; type: ADME, organism-based; details: in vivo
How it was run: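 Male CD1 mice, n=3, one 10 mg/kg intraperitoneal dose. Blood sampled at 0, 0.25, 0.5, 1, 2, 4, 6, 8 and 24 h. Kept on wet ice and spun to plasma (2000 g, 5 min, 4 °C) within 15 min, stored at about −70 °C. Protein precipitation with acetonitrile, then LC-MS/MS. Values are mean ± SD of three mice.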

MOLT-4 = experiment: Antiproliferative activity against human MOLT-4 cells assessed as cell viability measured after 72 hrs by CellTiter-Glo assay; type: functional, cell-based; details: MOLT-4, 72 h
How it was run: (§3)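 Cells grown in RPMI 1640 with 10% heat-inactivated FBS and penicillin/streptomycin at 37 °C, 5% CO2, mycoplasma-negative. Seeded at 10^4/ml. Compounds dispensed digitally from 10 mM or 1 mM DMSO stocks, DMSO equalized, triplicate wells. After 72 h, CellTiter-Glo added for 10–15 min at room temperature and luminescence read.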

[10] = biological target: T1, von Hippel-Lindau disease tumor suppressor/Cyclin-dependent kinase 7 (Homo sapiens); experiment: PROTAC activity at CDK7/VHL in human Jurkat cells assessed as degradation of CDK7 measured at 0.1 to 5 uM after 6 hrs incubation by Western blotting analysis; type: cell-based; details: dose 0.1-5 µM
How it was run: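 Jurkat cells dosed across a concentration series up to 5 μM for 6 h. CDK7 immunoblot via RIPA lysis, 4–20% SDS-PAGE, IRDye secondaries. Quantified as mean ± SEM from three independent biological replicates.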

A549 = experiment: Antiproliferative activity against human A549 cells assessed as cell viability measured after 72 hrs by CellTiter-Glo assay; type: functional, cell-based; details: A549, 72 h; how it was run: as §3
[11] = AUClast in male CD1 mouse at 3 mg/kg, IV measured upto 24 hrs by LC-MS/MS-39 analysis; type: ADME, organism-based; details: in vivo; how it was run: as §1
Jurkat = experiment: Antiproliferative activity against human Jurkat cells assessed as cell viability measured after 72 hrs by CellTiter-Glo assay; type: functional, cell-based; how it was run: as §3
[12] = biological target: von Hippel-Lindau disease tumor suppressor/Cyclin-dependent kinase 4 (Homo sapiens) (UniProt P11802+P40337); experiment: PROTAC activity at CDK4/VHL in human Jurkat cells assessed as degradation of CDK7 measured at 10 to 500 nM after 6 hrs incubation by Western blotting analysis; type: cell-based; details: dose 10-500 nM
von Hippel-Lindau disease tumor suppressor/Cyclin-dependent kinase 4 (Homo sapiens), sequence (P11802 2-303 limits assumed): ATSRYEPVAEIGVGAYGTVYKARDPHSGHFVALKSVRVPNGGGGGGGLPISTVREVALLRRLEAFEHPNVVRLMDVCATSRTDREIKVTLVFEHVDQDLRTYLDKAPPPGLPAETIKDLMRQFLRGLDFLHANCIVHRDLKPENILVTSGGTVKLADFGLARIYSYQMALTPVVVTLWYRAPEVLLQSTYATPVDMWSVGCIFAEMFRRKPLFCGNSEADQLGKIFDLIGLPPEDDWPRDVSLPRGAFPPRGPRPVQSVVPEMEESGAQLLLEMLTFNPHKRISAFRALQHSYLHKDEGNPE
von Hippel-Lindau disease tumor suppressor/Cyclin-dependent kinase 4 (Homo sapiens), sequence (P40337 whole entry partner): as the sequence (P40337 whole entry, looked up) above

[13] = biological target: T1, von Hippel-Lindau disease tumor suppressor/Cyclin-dependent kinase 7 (Homo sapiens); experiment: PROTAC activity at CDK7/VHL in human SU-DHL-5 cells assessed as degradation of CDK7 at 0.1 to 5 uM measured after 6 hrs incubation by immunoblot analysis; type: cell-based; details: dose 0.1-5 µM
[14] = biological target: T1, von Hippel-Lindau disease tumor suppressor/Cyclin-dependent kinase 7 (Homo sapiens); experiment: PROTAC activity at CDK7/VHL in human MOLT-4 cells assessed as degradation of CDK7 at 0.1 to 5 uM measured after 6 hrs incubation by immunoblot analysis; type: cell-based; details: dose 0.1-5 µM
[15] = biological target: von Hippel-Lindau disease tumor suppressor/Cyclin-dependent kinase 5 (Homo sapiens) (UniProt Q00535+P40337); experiment: PROTAC activity at CDK5/VHL in human Jurkat cells assessed as degradation of CDK7 measured at 10 to 500 nM after 6 hrs incubation by Western blotting analysis; type: cell-based; details: dose 10-500 nM
von Hippel-Lindau disease tumor suppressor/Cyclin-dependent kinase 5 (Homo sapiens), sequence (P40337 whole entry, looked up): as above
von Hippel-Lindau disease tumor suppressor/Cyclin-dependent kinase 5 (Homo sapiens), sequence (Q00535 whole entry, looked up): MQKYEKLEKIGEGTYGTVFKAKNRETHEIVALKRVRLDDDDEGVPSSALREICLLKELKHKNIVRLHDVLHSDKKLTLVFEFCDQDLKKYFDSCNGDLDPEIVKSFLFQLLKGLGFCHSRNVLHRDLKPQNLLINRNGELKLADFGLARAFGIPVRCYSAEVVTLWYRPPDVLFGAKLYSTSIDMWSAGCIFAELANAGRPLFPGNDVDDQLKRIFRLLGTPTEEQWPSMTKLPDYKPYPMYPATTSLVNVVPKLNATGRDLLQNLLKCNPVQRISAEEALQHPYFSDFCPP

[16] = biological target: von Hippel-Lindau disease tumor suppressor/Cyclin-dependent kinase 6 (Homo sapiens) (UniProt Q00534+P40337); experiment: PROTAC activity at CDK6/VHL in human Jurkat cells assessed as degradation of CDK7 measured at 10 to 500 nM after 6 hrs incubation by Western blotting analysis; type: cell-based; details: dose 10-500 nM
von Hippel-Lindau disease tumor suppressor/Cyclin-dependent kinase 6 (Homo sapiens), sequence (P40337 whole entry, looked up): as the sequence (P40337 whole entry, looked up) above
von Hippel-Lindau disease tumor suppressor/Cyclin-dependent kinase 6 (Homo sapiens), sequence (Q00534 whole entry, looked up): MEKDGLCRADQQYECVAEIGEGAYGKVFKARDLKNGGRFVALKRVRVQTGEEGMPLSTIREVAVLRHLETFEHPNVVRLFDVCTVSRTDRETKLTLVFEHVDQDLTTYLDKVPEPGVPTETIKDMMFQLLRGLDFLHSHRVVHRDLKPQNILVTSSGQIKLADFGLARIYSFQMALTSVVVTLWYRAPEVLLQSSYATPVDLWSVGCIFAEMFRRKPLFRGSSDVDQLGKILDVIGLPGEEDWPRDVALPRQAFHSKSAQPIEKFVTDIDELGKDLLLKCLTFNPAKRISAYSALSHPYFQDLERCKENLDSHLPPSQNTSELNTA

## Cc1ncsc1-c1ccc([C@H](C)NC(=O)[C@@H]2C[C@@H](O)CN2C(=O)[C@@H](NC(=O)CCCC#Cc2ccc(C(=O)Nc3n[nH]c4c3CN(C(=O)N[C@H](CN(C)C)c3ccccc3)C4(C)C)cc2)C(C)(C)C)cc1
[1]
  Cmax: 17.1 µM
[2]
  Activity: inactive
[3]
  Activity: inactive
[4]
  Activity: inactive
[5]
  Activity: inactive
[6]
  Activity: inactive
[7]
  Activity: 95%
[8]
  Vd: 0.345 L/kg
[9]
  AUClast: 19.4 µM·h
MOLT-4
  IC50: 89 nM
[10]
  Activity: Active
A549
  IC50: 332 nM
[11]
  AUClast: 6.12 µM·h
Jurkat
  IC50: 160 nM
[12]
  Activity: inactive
[13]
  Activity: Dose-Dependent Effect
[14]
  Activity: Dose-Dependent Effect
[15]
  Activity: inactive
[16]
  Activity: inactive
